Measured values pooled from the literature.
Compare with care: the assays were run in different laboratories.
Target: Serine/threonine-protein kinase ULK3 (ULK3, Homo sapiens, UniProt Q6PHR2)
Sequence (Q6PHR2 1-472, as in one of the studies): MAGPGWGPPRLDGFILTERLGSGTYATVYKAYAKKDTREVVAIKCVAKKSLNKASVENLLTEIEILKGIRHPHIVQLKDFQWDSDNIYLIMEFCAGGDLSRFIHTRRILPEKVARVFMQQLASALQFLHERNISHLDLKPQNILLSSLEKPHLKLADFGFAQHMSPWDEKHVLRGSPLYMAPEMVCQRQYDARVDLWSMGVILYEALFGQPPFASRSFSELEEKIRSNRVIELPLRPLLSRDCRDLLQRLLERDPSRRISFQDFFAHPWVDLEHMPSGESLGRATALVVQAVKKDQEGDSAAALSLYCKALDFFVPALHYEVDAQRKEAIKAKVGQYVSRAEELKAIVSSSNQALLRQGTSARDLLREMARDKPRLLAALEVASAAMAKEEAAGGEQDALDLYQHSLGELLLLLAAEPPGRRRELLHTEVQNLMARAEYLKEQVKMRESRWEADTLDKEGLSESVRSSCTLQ

| test | setting | quantity | value | Compound |
| --- | --- | --- | --- | --- |
| binding, competition with immobilised ligand | 1 µM | remaining binding | 85% | Cc1ccc(NC(=O)c2ccnc(C(F)(F)F)c2)cc1-c1cc(OCCO)nc(N2CCOCC2)c1 |
| enzyme activity, inhibitor | 1 µM | inhibition | 11% | C=CC(=O)N1CCC([C@@H]2CCNc3c(C(N)=O)c(-c4ccc(Oc5ccccc5)cc4)nn32)CC1 |
| cell-free assay | 0.1 µM | remaining signal | 57% | C1=C/COCc2cc(ccc2OCCN2CCCC2)Nc2nccc(n2)-c2cccc(c2)COC/1 |
| enzyme activity, inhibitor | 1 µM | inhibition | 29% | C=CC(=O)N1CCC[C@@H](n2nc(-c3ccc(Oc4ccccc4)cc3)c3c(N)ncnc32)C1 |
| binding, competition with immobilised ligand | 0.5 µM | remaining binding | 99% | CCCCC(=O)Nc1ccc(-c2ccc3ncn(CCC)c(=O)c3c2)cn1 |
| enzyme activity, inhibitor | 0.2 µM | inhibition | 57.5% | C#Cc1cc(-c2cc(Nc3nc(N[C@@H](C)c4ccc(F)cn4)ncc3Cl)n[nH]2)ccc1C=O |
| binding, competition with immobilised ligand | 1 µM | remaining binding | 7.6% | CN1CCN(C(=O)c2ccc(NC(=O)Nc3ccc(N(C)c4ccnc(Nc5ccc(CS(C)(=O)=O)cc5)n4)cc3)cc2)CC1 |
| binding | 1 µM | remaining binding | 96% | COc1ccc2oc(-c3ccc4nc(N)oc4c3)c/c(=N\c3ccccc3NC(=O)CCN)c2c1 |
